Source: ChEMBL document CHEMBL1131493, “Inhibitors of farnesyl protein transferase. 4-Amido, 4-carbamoyl, and 4-carboxamido derivatives of 1-(8-chloro-6,11-dihydro-5H-benzo[5,6]- cyclohepta[1,2-b]pyridin-11-yl)piperazine and 1-(3-bromo-8-chloro-6,11- dihydro-5H-benzo[5,6]cyclohepta[1,2-b]pyridin-11-yl)piperazine” (J Med Chem, 1998)

Columns and labels:
[1] = target: T1, Protein farnesyltransferase (Homo sapiens, UniProt P49354+P49356); experiment: Inhibition of Farnesyltransferase from Ras-CVLS or Ras-CVLL in Cos-7 monkey kidney cells; type: cell-based, Chlorocebus aethiops
[2] = target: T1, Protein farnesyltransferase; experiment: In vitro inhibition of farnesyltransferase farnesylation of the H-ras oncogene; type: protein-complex assay; parameters: Inhibition: concentration or dose not given beside the values
[3] = target: geranylgeranyltransferase type-I (Rattus norvegicus, UniProt P53610+Q04631); experiment: Inhibition of rat Geranylgeranyl transferase (GGPT); type: protein-complex assay
[4] = In vivo antitumor efficacy in nude mice by injecting a dose of 25 mg/kg, as HCl salt in saline solution, iv and the total drug exposure was determined. (0-24hr); type: ADME, organism-based; parameters: time < 24 hr, dose 25 mg/kg, route intravenous; details: mouse
[5] = Maximal plasma concentration in nude mice after 25 mg/kg oral dose; type: ADME, organism-based; parameters: dose 25 mg/kg, route oral; details: mouse
How it was run: (§1)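 Serum pharmacokinetics in nude mice or cynomolgus monkeys after oral (po) or iv dosing. Compounds were given as hydrochloride salts in 20% HPβCD unless otherwise noted. Other formulations were the hydrochloride salt in saline, the micronized free base in 20% HPβCD or corn oil (po) with saline for iv, or the hydrochloride salt in 0.4% methyl cellulose (po).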

[6] = In vivo antitumor efficacy in nude mice 0-24 hr after peroral dose of 25 mg/kg expressed as Area under the curve; type: ADME, organism-based; parameters: time < 24 hr, dose 25 mg/kg, route oral; details: nude, mouse, po; how it was run: as §1
[7] = In vivo antitumor efficacy in nude mice by injecting a dose of 25 mg/kg iv and serum half-life was determined; type: ADME, organism-based; parameters: dose 25 mg/kg, route intravenous; details: mouse; how it was run: as §1
[8] = Oral bioavailability in mouse (nude) (dose of 25 mg/kg); type: ADME, organism-based; details: in vivo; how it was run: as §1
Mus musculus = experiment: In vivo antitumor efficacy after peroral dose of 25 mg/kg in mice expressed as duration for which compound was present above IC50; type: ADME, organism-based; parameters: dose 25 mg/kg, route oral; details: po; how it was run: as §1
[9] = In vivo antitumor efficacy in nude mice 0-24 hr after intravenous dose of 25 mg/kg expressed as Area under the curve; type: ADME, organism-based; parameters: time < 24 hr, dose 25 mg/kg, route intravenous; details: mouse; how it was run: as §1

Row | IC50 [3] [µM] | SMILES | IC50 [1] [µM] | IC50 [2] [µM] | further results
1 |  | CN1CCCC(CC(=O)N2CCN(C3c4ccc(Cl)cc4CCc4cccnc43)CC2)C1 (stereo unspecified) | 2.4 | 1.19 | 
2 | > 50 | O=C(C(c1ccccc1)c1ccccc1)N1CCN(C2c3ccc(Cl)cc3CCc3cccnc32)CC1 (stereo unspecified) |  |  | 
3 |  | CC(C)(C(=O)N1CCN(C2c3ccc(Cl)cc3CCc3cc(Br)cnc32)CC1)c1cc[n+]([O-])cc1 (stereo unspecified) | 5 | 0.39 | 
4 | > 50 | O=C(/C=C/c1cccnc1)N1CCN(C2c3ccc(Cl)cc3CCc3cccnc32)CC1 (stereo unspecified) |  | 2.6 | 
5 |  | CC(C)(C(=O)N1CCN(C2c3ccc(Cl)cc3CCc3cc(Br)cnc32)CC1)c1cccnc1 (stereo unspecified) | 0.9 | 0.3 | 
6 |  | O=C(Cc1ccc[n+]([O-])c1)N1CCN(C2c3ccc(Cl)cc3CCc3ccc[n+]([O-])c32)CC1 (stereo unspecified) | > 20 | 3.8 | 
7 | > 43 | CC(=O)C1CCC(C(=O)N2CCN(C3c4ccc(Cl)cc4CCc4cccnc43)CC2)CC1 (stereo unspecified) | 4.9 | 1.24 | 
8 |  | O=C(Oc1ccc[n+]([O-])c1)N1CCN(C2c3ccc(Cl)cc3CCc3cc(Br)cnc32)CC1 (stereo unspecified) | 6 | 0.28 | 
9 | > 40 | O=C(CN1C(=O)c2ccccc2C1=O)N1CCN(C2c3ccc(Cl)cc3CCc3cccnc32)CC1 (stereo unspecified) |  |  | 
10 |  | O=C(Nc1ccc[n+]([O-])c1)N1CCN(C2c3ccc(Cl)cc3CCc3cc(Br)cnc32)CC1 (stereo unspecified) | 3.6 | 0.24 | 
11 | > 33 | N[C@@H](CO)C(=O)N1CCC(CC(=O)N2CCN(C3c4ccc(Cl)cc4CCc4cc(Br)cnc43)CC2)CC1 (stereo partly specified) | 1.05 | 0.104 | 
12 | > 40 | O=C(Nc1ccncc1)N1CCN(C2c3ccc(Cl)cc3CCc3cccnc32)CC1 (stereo unspecified) |  |  | 
13 |  | CC(=O)N1CCC(CC(=O)N2CCN(C3c4ccc(Cl)cc4CCc4cccnc43)CC2)CC1 (stereo unspecified) | 2.7 | 0.87 | 
14 |  | CC(=O)N1CCC(C(=O)N2CCN([C@H]3c4ccc(Cl)cc4CCc4cccnc43)CC2)CC1 | 6.5 | 1.8 | 
15 |  | CC(C)(C(=O)N1CCN(C2c3ccc(Cl)cc3CCc3cccnc32)CC1)c1cccnc1 (stereo unspecified) | 6.1 |  | 
16 |  | CCCC[C@H]1CN(C2c3ccc(Cl)cc3CCc3cc(Br)cnc32)CCN1C(=O)CC1CCN(C(N)=O)CC1 (stereo partly specified) | 0.6 | 0.027 | 
17 |  | CN1CCC(CC(=O)N2CCN(C3c4ccc(Cl)cc4CCc4c(Cl)ccnc43)CC2)CC1 (stereo unspecified) | 5.7 | 0.45 | 
18 | > 33 | CCCNC(=O)N1CCC(CC(=O)N2CCN(C3c4ccc(Cl)cc4CCc4cc(Br)cnc43)CC2)CC1 (stereo unspecified) | 1.5 | 0.1 | 
19 |  | O=C(Nc1cccnc1)N1CCN([C@H]2c3ccc(Cl)cc3CCc3cccnc32)CC1 | 7.3 | 0.46 | 
20 |  | COCC[C@H]1CN(C2c3ccc(Cl)cc3CCc3cc(Br)cnc32)CCN1C(=O)Cc1cc[n+]([O-])cc1 (stereo partly specified) | < 0.25 | 0.034 | Cmax [5]: 9 µM; AUC at 24 h [6]: 19900 ng·h/mL; Time above IC50 (Mus musculus): 7 h
21 |  | CN1CCC(OC(=O)N2CCN(C3c4ccc(Cl)cc4CCc4cc(Br)cnc43)CC2)CC1 (stereo unspecified) | > 5 | 0.31 | 
22 |  | CC(=O)N1CCC(CC(=O)N2CCN([C@H]3c4ccc(Cl)cc4CCc4cccnc43)CC2)CC1 | 6.2 | 1.6 | 

Row | IC50 [3] [µM] | SMILES | IC50 [1] [µM] | IC50 [2] [µM] | further results
23 | > 46 | O=C(Nc1ccccn1)N1CCN(C2c3ccc(Cl)cc3CCc3cccnc32)CC1 (stereo unspecified) | 1.3 |  | 
24 |  | O=C(Oc1cccnc1)N1CCN([C@@H]2c3ccc(Cl)cc3CCc3cccnc32)CC1 | 6.9 | 1.28 | 
25 |  | O=C(Oc1cccnc1)N1CCN([C@H]2c3ccc(Cl)cc3CCc3cccnc32)CC1 | 3.9 | 0.82 | 
26 | > 38 | CN1CCC(CC(=O)N2CCN([C@H]3c4ccc(Cl)cc4CCc4cc(Br)cnc43)CC2)CC1 |  |  | 
27 |  | O=C(Cc1ccc[n+]([O-])c1)N1CCN(C2c3ccc(Cl)cc3CCc3cccnc32)CC1 (stereo unspecified) |  |  | Cmax [5]: 12 µM; AUC at 24 h [6]: 11000 ng·h/mL; AUC at 24 h [9]: 12300 ng·h/mL; half-life [7]: 36 min; bioavailability [8]: 89%; Time above IC50 (Mus musculus): 4 h
28 |  | O=C(Oc1cccnc1)N1CCN(C2c3ccc(Cl)cc3CCc3cccnc32)CC1 (stereo unspecified) | 3 | 0.5 | 
29 | > 38 | CN1CCC(CC(=O)N2CCN([C@@H]3c4ccc(Cl)cc4CCc4cc(Br)cnc43)CC2)CC1 |  |  | 
30 |  | O=C(Cc1ccccc1)N1CCN(C2c3ccc(Cl)cc3CCc3cccnc32)CC1 (stereo unspecified) | 12 |  | 
31 |  | O=C(Nc1cc[n+]([O-])cc1)N1CCN(C2c3ccc(Cl)cc3CCc3cc(Br)cnc32)CC1 (stereo unspecified) | 5.8 | 0.21 | 
32 |  | COCC[C@H]1CN(C2c3ccc(Cl)cc3CCc3cc(Br)cnc32)CCN1C(=O)CC1CCN(C(N)=O)CC1 (stereo partly specified) | 1.7 | 0.092 | 
33 | > 38 | CN1CCC(NC(=O)N2CCN(C3c4ccc(Cl)cc4CCc4cc(Br)cnc43)CC2)CC1 (stereo unspecified) | 0.53 | 0.041 | 
34 |  | O=C(CC1CCNCC1)N1CCN([C@@H]2c3ccc(Cl)cc3CCc3cc(Br)cnc32)CC1 | 0.56 | 0.087 | 
35 |  | C[C@H](N)C(=O)N1CCC(CC(=O)N2CCN(C3c4ccc(Cl)cc4CCc4cccnc43)CC2)CC1 (stereo partly specified) |  | 2.5 | 
36 |  | Clc1ccc2c(c1)CCc1cccnc1C2N1CCN(CCc2cccnc2)CC1 (stereo unspecified) |  |  | Inhibition [2]: 23%
37 |  | O=C(Cc1ccncc1)NCCNC1c2ccc(Cl)cc2CCc2cccnc21 (stereo unspecified) |  | 25.8 | 
38 |  | O=C(Cc1cc[n+]([O-])cc1)N1CCN([C@H]2c3ccc(Cl)cc3CCc3cccnc32)CC1 | 5 | 0.49 | AUC at 24 h [4]: 21500 ng·h/mL; Cmax [5]: 10 µM; AUC at 24 h [6]: 15500 ng·h/mL; half-life [7]: 48 min; bioavailability [8]: 72%; Time above IC50 (Mus musculus): 4 h
39 |  | CC(S)C(=O)NCC(=O)N1CCN(C2c3ccc(Cl)cc3CCc3cccnc32)CC1 (stereo unspecified) |  | 2.78 | 
40 |  | CNC(=O)N1CCC[C@@H](CC(=O)N2CCN(C3c4ccc(Cl)cc4CCc4cccnc43)CC2)C1 (stereo partly specified) |  | 7 | 
41 |  | CC(C)(C(=O)N1CCN(C2c3ccc(Cl)cc3CCc3cccnc32)CC1)c1cc[n+]([O-])cc1 (stereo unspecified) |  | 2.2 | 
42 |  | CN1CCCC(C(=O)N2CCN(C3c4ccc(Cl)cc4CCc4cccnc43)CC2)C1 (stereo unspecified) |  | 6.8 | 
43 |  | O=C(Nc1ccc[n+]([O-])c1)N1CCN(C2c3ccc(Cl)cc3CCc3cccnc32)CC1 (stereo unspecified) |  | 2.2 | 

Row | SMILES | IC50 [3] [µM] | IC50 [1] [µM] | IC50 [2] [µM] | further results
44 | CCCC[C@H]1CN(C2c3ccc(Cl)cc3CCc3cc(Br)cnc32)CCN1C(=O)Cc1cc[n+]([O-])cc1 (stereo partly specified) | > 34.2 | 0.63 | 0.06 | AUC at 24 h [4]: 91400 ng·h/mL; Cmax [5]: 11.5 µM; AUC at 24 h [6]: 43200 ng·h/mL; half-life [7]: 120 min; bioavailability [8]: 47%; Time above IC50 (Mus musculus): 7 h
45 | O=C(Nc1cccnc1)N1CCN(C2c3ccc(Cl)cc3CCc3cc(Br)cnc32)CC1 (stereo unspecified) | > 10 | 3.7 | 0.21 | 
46 | O=C(Cc1ccc(Br)cc1)N1CCN(C2c3ccc(Cl)cc3CCc3cccnc32)CC1 (stereo unspecified) | > 50 | 5.1 |  | 
47 | CN(C)c1ccc(CC(=O)N2CCN(C3c4ccc(Cl)cc4CCc4cccnc43)CC2)cc1 (stereo unspecified) | 42 |  |  | 
48 | O=C(Nc1cccnc1)N1CCN(C2c3ccc(Cl)cc3CCc3cccnc32)CC1 (stereo unspecified) | > 46 | 4.8 |  | 
49 | O=C(Nc1ccccc1)N1CCN(C2c3ccc(Cl)cc3CCc3cccnc32)CC1 (stereo unspecified) | > 40 |  | 1.09 | 
50 | O=C(Cc1cccnc1)N1CCN(C2c3ccc(Cl)cc3CCc3cc(Br)cnc32)CC1 (stereo unspecified) | > 10 | 0.85 | 0.17 | 
51 | O=C(Cc1ccccn1)N1CCN(C2c3ccc(Cl)cc3CCc3cccnc32)CC1 (stereo unspecified) | > 46 |  |  | 
